The subject of data set [1] is Brain. Description: Drug uptake in C57BL/6 mouse brain at 6 umol/kg, po dosed in HS15/propylenglycol/citrate buffer, pH 4.75, 50 mM (10/5/85, v/v/v) measured 1 hr post dosing by LC/MS/MS analysis. The class given is ADME, organism-based. As to conditions: in vivo, pH 4.75, 1 h. The method in brief:
(§1)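 Male C57BL/6 mice dosed by oral gavage, 10 mL/kg. Blood sampled 0.25, 0.5, 1, 2, 4, 6 h; brain at 1 and/or 4 h; n = 3 per time. Blood acetonitrile-precipitated, brain water-homogenized then precipitated; LC-MS/MS with weighted linear calibration.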

A short description of data set [2]: Ratio of drug uptake in brain to blood in C57BL/6 mouse at 60 umol/kg, po dosed in HS15/propylenglycol/citrate buffer, pH 4.75, 50 mM (10/5/85, v/v/v) measured 4 hrs post dosing by LC/MS/MS analysis. The data set is classed as ADME, organism-based. The method in brief: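 Male C57BL/6 mice received the dose by oral gavage at 10 mL/kg. Blood and brain were collected at 1 and/or 4 h postdose. Brain was homogenised in water, and both matrices were extracted by acetonitrile precipitation and quantified by LC-MS/MS. The ratio is mean brain (nmol/g) over mean blood (nmol/mL) concentration, n = 3.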

Data set [3] in a line: AUC (0 to infinity) in C57BL/6 mouse at 6 umol/kg, po dosed in HS15/propylenglycol/citrate buffer, pH 4.75, 50 mM (10/5/85, v/v/v) by LC/MS/MS analysis. The class given is ADME, organism-based. As to conditions: plasma. The arrangement: dose 6 umol/kg, time infinity, route oral. The method in brief:
(§2)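 Male C57BL/6 mice were dosed by oral gavage at 10 mL/kg. Blood was sampled at 0.25, 0.5, 1, 2, 4 and 6 h postdose, extracted by acetonitrile precipitation and quantified by LC-MS/MS (typical LLOQ 0.4 ng/mL). AUCinf was obtained by noncompartmental analysis of concentration–time profiles, weighting 1/Y, with at least three terminal log-linear points.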

Data set [4] in a line: Ratio of drug uptake in brain to blood in C57BL/6 mouse at 6 umol/kg, po dosed in carboxymethyl cellulose 0.5% w/v in water/Tween 80 (99.5/0.5, v/v) measured 1 hr post dosing by LC/MS/MS analysis. The data set is classed as ADME, organism-based. Summed up: as §1
Data set [5] in a line: AUC (0 to infinity) in C57BL/6 mouse at 60 umol/kg, po dosed in carboxymethyl cellulose 0.5% w/v in water/Tween 80 (99.5/0.5, v/v) by LC/MS/MS analysis. The data set is classed as ADME, organism-based. The arrangement: dose 60 umol/kg, route oral, time infinity. As to conditions: in vivo. The method in brief: as §2
The test system of data set [6] is MDR1 (human). Description: Efflux ratio of permeability from basolateral to apical over apical to basolateral side of MDCK cells expressing human MDR1 at 5 uM after 2 hrs by LC/MS analysis. The class given is ADME, cell-based, Canis lupus familiaris. As to conditions: dog. Summed up: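 MDCK cells retrovirally transduced with human MDR1, seeded on transwells ≥3 days; bidirectional transport at 5 μM, 2 h, 37 °C, LC/MS quantitation. Papp = (dQ/dt)/(A·C0), A 0.11 cm2; ER = Papp B>A / Papp A>B. Means of at least three experiments.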

A short description of data set [7]: Drug uptake in C57BL/6 mouse blood at 2 umol/kg, iv dosed in N-methyl pyrrolidone/blank plasma (10:90 v/v) measured 1 hr post dosing by LC/MS/MS analysis. The data set is classed as ADME, organism-based. To be noted: read-out: Drug uptake. The method in brief:
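Male C57BL/6 mice, saphenous vein injection under light anesthesia, 5 mL/kg. Blood at 5, 30 min and 1, 2, 4, 6, 8 h; brain at 5 min, 1, 4, 8 h; n = 3/time. LC-MS/MS after acetonitrile precipitation (brain water-homogenized). Noncompartmental analysis, 1/Y weighting, terminal slope from ≥3 points.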

Data set [8] is described as follows: Oral bioavailability in C57BL/6 mouse at 6 umol/kg dosed in carboxymethyl cellulose 0.5% w/v in water/Tween 80 (99.5/0.5, v/v) by LC/MS/MS analysis. The data set is classed as ADME, organism-based. As to conditions: in vivo. The method in brief: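 Oral gavage (10 mL/kg) to male C57BL/6 mice with iv reference segment (2 μmol/kg, NMP/blank plasma 10:90). Noncompartmental analysis of LC-MS/MS blood profiles, 1/Y weighting; %F = dose-normalized oral AUC / dose-normalized iv AUC × 100, assuming linear pharmacokinetics between doses.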

The Kp is the ratio of the level in a tissue or fluid to that in plasma or blood. The term AUC(0-inf) denotes total exposure, with the tail of the curve extrapolated. Lower therefore signals less exposure. Take `CC(C)(C)c1cccc(CN[C@H]2CS(=O)(=O)C[C@@H](Cc3cc(F)c(N)c(OC(C(F)(F)F)C(F)(F)F)c3)[C@@H]2O)c1`: the Drug uptake in data set [1] is recorded as 0.02 nmol/g. Further, the Kp at 4 h in data set [2] amounted to 0.8. In data set [3], this compound had an AUC(0-inf) of 0.398 µM·h.
What is called efflux ratio is a quotient of directional permeabilities that is used to spot active efflux. One may read the bioavailability as dose-corrected exposure relative to a reference, in per cent. As to `CC(C)(C)c1cccc(CN[C@H]2CS(=O)(=O)C[C@@H](Cc3cc(F)c(N)c(OCC(F)(F)F)c3)[C@@H]2O)c1`, the Kp at 1 h in data set [4] amounted to 2.7. The compound also displayed an AUC(0-inf) in data set [5] of 14.8 µM·h. Besides, in data set [6], the efflux ratio at 2 h, 5 µM came to 5. Besides, in data set [7], the concentration at 1 h came to 60 nM. In addition, in data set [8], the bioavailability came out at 52%.

The values are drawn from ChEMBL document CHEMBL2046351, “Discovery of cyclic sulfone hydroxyethylamines as potent and selective β-site APP-cleaving enzyme 1 (BACE1) inhibitors: structure-based design and in vivo reduction of amyloid β-peptides” (J Med Chem, 2012).
